# In ChEMBL document CHEMBL3351355, “Structure-affinity/activity relationships of 1,4-dioxa-spiro[4.5]decane based ligands at α1 and 5-HT1A receptors” (Eur J Med Chem, 2014):
# Columns and labels:
# [1] = biological target: T1, 5-hydroxytryptamine receptor 1A (Homo sapiens, UniProt P08908); assay: Displacement of [3H]8-OH-DPAT from human recombinant 5-HT1A receptor expressed in HeLa cells after 30 mins by liquid scintillation counting; assay type: cell-based
# T1 sequence (P08908 whole entry): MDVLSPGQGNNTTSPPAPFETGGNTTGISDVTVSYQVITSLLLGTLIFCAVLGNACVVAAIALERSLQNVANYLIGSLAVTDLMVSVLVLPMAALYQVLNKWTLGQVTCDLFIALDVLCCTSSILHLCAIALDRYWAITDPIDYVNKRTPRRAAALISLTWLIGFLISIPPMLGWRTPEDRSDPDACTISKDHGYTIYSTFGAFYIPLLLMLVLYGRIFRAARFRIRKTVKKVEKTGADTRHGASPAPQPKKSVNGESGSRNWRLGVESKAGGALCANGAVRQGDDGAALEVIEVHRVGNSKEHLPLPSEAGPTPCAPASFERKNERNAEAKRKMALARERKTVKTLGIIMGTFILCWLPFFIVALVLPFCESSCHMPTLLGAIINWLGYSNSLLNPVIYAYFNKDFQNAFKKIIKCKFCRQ
# Summary of the method: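 HeLa cells stably carrying genomic clone G-21 were grown in DMEM with 10% FCS, then lysed in Tris/EDTA pH 7.4. Membranes (80–90 µg protein) were incubated in 50 mM Tris, 2.5 mM MgCl2, 10 µM pargyline, pH 7.4, with 1 nM [3H]8-OH-DPAT and competitor (1 pM–1 µM) for 30 min at 30 °C, in triplicate. Nonspecific binding with 10 µM 5-HT. pKi from 2–3 experiments.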
# Rattus norvegicus = species: Rattus norvegicus; assay: Selectivity ratio of Kb for alpha1D adrenoceptor in Wistar rat thoracic aorta to Kb for alpha1B adrenoceptor in Wistar rat spleen; assay type: tissue-based
# [2] = biological target: T2, Alpha-1A adrenergic receptor (Rattus norvegicus) (UniProt P43140); assay: Antagonist activity at alpha1A adrenoceptor in Wistar rat vas deferans assessed as noradrenaline-induced contractions after 30 mins
# T2 sequence (whole entry): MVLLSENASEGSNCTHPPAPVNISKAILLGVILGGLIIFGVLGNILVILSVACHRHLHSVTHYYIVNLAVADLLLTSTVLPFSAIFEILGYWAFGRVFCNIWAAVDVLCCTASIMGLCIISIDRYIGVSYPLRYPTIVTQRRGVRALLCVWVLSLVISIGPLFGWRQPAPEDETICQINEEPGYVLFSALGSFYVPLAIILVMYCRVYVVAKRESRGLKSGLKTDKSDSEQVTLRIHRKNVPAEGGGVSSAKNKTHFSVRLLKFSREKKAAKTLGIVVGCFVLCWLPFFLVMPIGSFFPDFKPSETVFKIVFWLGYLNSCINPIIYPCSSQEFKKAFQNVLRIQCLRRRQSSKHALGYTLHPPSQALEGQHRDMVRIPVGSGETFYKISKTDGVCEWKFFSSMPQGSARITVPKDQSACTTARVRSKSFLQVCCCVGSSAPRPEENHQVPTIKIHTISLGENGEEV
# [3] = biological target: T3, Alpha-1D adrenergic receptor (Homo sapiens, UniProt P25100); assay: Displacement of [3H]prazosin from human recombinant alpha1D adrenoceptor expressed in CHO cells after 30 mins by liquid scintillation counting; assay type: cell-based
# T3 sequence (P25100 whole entry): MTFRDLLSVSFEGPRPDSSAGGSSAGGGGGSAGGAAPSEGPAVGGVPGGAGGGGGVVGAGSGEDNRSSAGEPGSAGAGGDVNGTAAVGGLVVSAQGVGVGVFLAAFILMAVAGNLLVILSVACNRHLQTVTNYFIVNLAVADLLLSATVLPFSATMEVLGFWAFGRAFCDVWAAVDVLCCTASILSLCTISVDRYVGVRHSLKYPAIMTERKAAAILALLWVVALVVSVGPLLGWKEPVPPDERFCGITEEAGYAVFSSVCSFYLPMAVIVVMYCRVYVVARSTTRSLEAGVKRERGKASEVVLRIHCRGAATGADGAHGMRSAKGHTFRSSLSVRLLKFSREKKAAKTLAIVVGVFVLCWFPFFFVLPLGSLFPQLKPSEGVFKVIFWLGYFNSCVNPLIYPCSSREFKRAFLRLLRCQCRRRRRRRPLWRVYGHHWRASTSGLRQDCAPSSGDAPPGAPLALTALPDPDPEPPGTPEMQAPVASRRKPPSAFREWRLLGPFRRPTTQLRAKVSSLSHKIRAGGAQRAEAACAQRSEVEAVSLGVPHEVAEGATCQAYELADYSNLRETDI
# Summary of the method: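 CHO cells were stably transfected by electroporation with each human α1 subtype. Membranes (70 µg protein) were incubated in 50 mM Tris pH 7.4 with 0.1–0.4 nM [3H]prazosin and competitor (1 pM–1 µM) for 30 min at 25 °C. Nonspecific binding with 10 µM tamsulosin. Filtration and scintillation counting. pKi from 2–3 experiments in duplicate.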
# [4] = biological target: T4, 5-hydroxytryptamine receptor 1A (Homo sapiens) (UniProt P08908); assay: Agonist activity at human recombinant 5-HT1A receptor expressed in HeLa cells after 30 mins by [35S]GTPgammaS binding assay; assay type: functional, cell-based
# T4 sequence (whole entry): T1 sequence (P08908 whole entry)
# Summary of the method: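 HeLa membranes expressing human 5-HT1A (50–70 µg protein) in 20 mM HEPES, 3 mM MgSO4, 120 mM NaCl pH 7.4 with 30 µM GDP; test drug 0.01 nM–10 µM, 20 min at 30 °C, then 200 pM [35S]GTPγS for 30 min at 30 °C. Nonspecific with 10 µM GTPγS; filtration and scintillation counting. Emax as % of maximal 8-OH-DPAT stimulation; pD2 = −log EC50.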
# [5] = biological target: T4, 5-hydroxytryptamine receptor 1A (Homo sapiens); assay: Agonist activity at human recombinant 5-HT1A receptor expressed in HeLa cells after 30 mins by [35S]GTPgammaS binding assay relative to control; assay type: functional, cell-based
# Summary of the method: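 HeLa membranes (50–70 µg protein) in 20 mM HEPES, 3 mM MgSO4, 120 mM NaCl, pH 7.4, preincubated 20 min at 30 °C with 30 µM GDP and drug (0.01 nM–10 µM), then 200 pM [35S]GTPγS added for 30 min at 30 °C. Nonspecific binding with 10 µM GTPγS. Filtration and scintillation counting. Data expressed as % increase over basal, 8-OH-DPAT maximum = 100%. Emax and pD2 derived.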
SMILES,Ki [1],Ratio (Rattus norvegicus),pKb [2],Ki [3],pD2 [4],Emax [5]
COc1ccccc1N1CCN(CC2COC3(CCN(S(C)(=O)=O)CC3)O2)CC1 (stereo unspecified),145 nM,0.52,7.41,23.4 nM,–,–
COc1ccccc1N1CCN(CC2COC3(CCN(S(=O)(=O)c4ccccc4)CC3)O2)CC1 (stereo unspecified),52.5 nM,0.13,7.48,12.3 nM,–,–
COc1ccccc1N1CCN(CC2COC3(CCNCC3)O2)CC1 (stereo unspecified),158 nM,0.13,7.74,37.2 nM,–,–
COc1ccccc1N1CCN(CC2COC3(CCOCC3)O2)CC1 (stereo unspecified),46.8 nM,1.44,7.55,25.1 nM,6.82,31%
COc1ccccc1N1CCN(CC2COC3(CCN(S(=O)(=O)c4ccc(C)cc4)CC3)O2)CC1 (stereo unspecified),26.9 nM,0.11,7.4,10.7 nM,7.33,28%
COc1ccccc1N1CCN(CC2COC3(CCN(C(C)=O)CC3)O2)CC1 (stereo unspecified),64.6 nM,0.05,7.17,89.1 nM,–,–
COc1ccccc1N1CCN(CC2COC3(CCN(S(=O)(=O)c4ccc(OC(F)(F)F)cc4)CC3)O2)CC1 (stereo unspecified),69.2 nM,0.42,6.98,26.3 nM,–,–
COc1ccccc1N1CCN(CC2COC3(CCN(C(=O)NC(C)(C)C)CC3)O2)CC1 (stereo unspecified),87.1 nM,0.13,7.63,35.5 nM,–,–
COc1ccccc1N1CCN(CC2COC3(CCN(S(=O)(=O)c4ccc([N+](=O)[O-])cc4)CC3)O2)CC1 (stereo unspecified),24.5 nM,1.86,7.74,5.75 nM,7.65,37%
COc1ccccc1N1CCN(CC2COC3(CCN(C(=O)C4CCCN4)CC3)O2)CC1 (stereo unspecified),36.3 nM,0.07,7.43,26.9 nM,–,–
COc1ccccc1N1CCN(CC2COC3(CCN(C(=O)C4CCCCC4)CC3)O2)CC1 (stereo unspecified),20.4 nM,0.49,6.95,39.8 nM,7.29,33%
COc1ccccc1N1CCN(CC2COC3(CCN(c4ccccc4)CC3)O2)CC1 (stereo unspecified),15.8 nM,0.74,7.78,8.13 nM,7.14,42%
COc1ccccc1N1CCN(CC2COC3(CCS(=O)(=O)CC3)O2)CC1 (stereo unspecified),81.3 nM,0.34,7.34,51.3 nM,–,–
COc1ccccc1N1CCN(CC2COC3(CCN(Cc4ccccc4)CC3)O2)CC1 (stereo unspecified),14.5 nM,26.3,7.72,4.68 nM,7.21,45%
COc1ccccc1N1CCN(CC2COC3(CCN(C(=O)c4ccco4)CC3)O2)CC1 (stereo unspecified),42.7 nM,0.49,7.43,28.2 nM,7.12,33%
COc1ccccc1N1CCN(CC2COC3(CCSCC3)O2)CC1 (stereo unspecified),9.33 nM,0.16,7.6,14.8 nM,7.48,36%
COc1ccccc1N1CCN(CC2COC3(CCN(S(=O)(=O)c4cccc([N+](=O)[O-])c4)CC3)O2)CC1 (stereo unspecified),43.7 nM,0.69,7.97,0.912 nM,–,–
COc1ccccc1N1CCN(CC2COC3(CCN(C(=O)Nc4ccccc4)CC3)O2)CC1 (stereo unspecified),33.1 nM,0.12,7.22,13.2 nM,7.22,28%
COc1ccccc1N1CCN(CC2COC3(CCN(S(=O)(=O)c4ccc(Cl)cc4)CC3)O2)CC1 (stereo unspecified),37.2 nM,1.02,7.24,7.08 nM,–,–
COc1ccccc1N1CCN(CC2COC3(CCN(c4ccccn4)CC3)O2)CC1 (stereo unspecified),8.91 nM,0.1,7.63,22.9 nM,6.49,41%
COc1ccccc1N1CCN(CC2COC3(CCN(C(=O)c4ccccc4)CC3)O2)CC1 (stereo unspecified),58.9 nM,0.18,7.71,20.4 nM,–,–
COc1ccccc1N1CCN(CC2COC3(CCN(S(=O)(=O)c4cccs4)CC3)O2)CC1 (stereo unspecified),60.3 nM,0.16,7.46,9.77 nM,–,–
COc1ccccc1N1CCN(CC2COC3(CCN(C(=O)C(F)(F)F)CC3)O2)CC1 (stereo unspecified),324 nM,0.31,6.97,417 nM,–,–
COc1ccccc1N1CCN(CC2COC3(CCN(C(=O)c4ccc(C(F)(F)F)cc4)CC3)O2)CC1 (stereo unspecified),50.1 nM,0.09,7.79,11 nM,–,–
